A selection: hits, their analogues and other compounds. The true share with any hit is near 5.5%.
STAT1 blocker: reduces IFN-gamma driven STAT1 reporter signal; inhibition, % at 5.5 µM; hit rate 0.35% among 200,000; AID 920; NIH 3T3 STAT1-luciferase reporter, luminescence;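 active = inhibition above a set limit, the mean inhibition across all tested compounds plus 3 SD, cut at about 34% in these data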;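 note: 0% = IFN-gamma with DMSO and 100% = IFN-gamma with 300 µM nifuroxazide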
KCC2 mod: KCC2 (human) Cl- transport modulation | B-score of Tl+ flux slope (higher = more flux/activation; lower = inhibition) at 10 µM | KCC2 cells, thallium flux FluoZin-2 fluorescence | hit rate 2.2% among 190,000 | Q9H2X9;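 active = thallium flux slope and its plate-corrected score both differing from the plate sample mean at a set confidence after two filtering rounds, in either direction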;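 note: slope of fluorescence scaled to starting intensity during 10 to 20 s after thallium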
Target sequence (Q9H2X9 whole entry, looked up): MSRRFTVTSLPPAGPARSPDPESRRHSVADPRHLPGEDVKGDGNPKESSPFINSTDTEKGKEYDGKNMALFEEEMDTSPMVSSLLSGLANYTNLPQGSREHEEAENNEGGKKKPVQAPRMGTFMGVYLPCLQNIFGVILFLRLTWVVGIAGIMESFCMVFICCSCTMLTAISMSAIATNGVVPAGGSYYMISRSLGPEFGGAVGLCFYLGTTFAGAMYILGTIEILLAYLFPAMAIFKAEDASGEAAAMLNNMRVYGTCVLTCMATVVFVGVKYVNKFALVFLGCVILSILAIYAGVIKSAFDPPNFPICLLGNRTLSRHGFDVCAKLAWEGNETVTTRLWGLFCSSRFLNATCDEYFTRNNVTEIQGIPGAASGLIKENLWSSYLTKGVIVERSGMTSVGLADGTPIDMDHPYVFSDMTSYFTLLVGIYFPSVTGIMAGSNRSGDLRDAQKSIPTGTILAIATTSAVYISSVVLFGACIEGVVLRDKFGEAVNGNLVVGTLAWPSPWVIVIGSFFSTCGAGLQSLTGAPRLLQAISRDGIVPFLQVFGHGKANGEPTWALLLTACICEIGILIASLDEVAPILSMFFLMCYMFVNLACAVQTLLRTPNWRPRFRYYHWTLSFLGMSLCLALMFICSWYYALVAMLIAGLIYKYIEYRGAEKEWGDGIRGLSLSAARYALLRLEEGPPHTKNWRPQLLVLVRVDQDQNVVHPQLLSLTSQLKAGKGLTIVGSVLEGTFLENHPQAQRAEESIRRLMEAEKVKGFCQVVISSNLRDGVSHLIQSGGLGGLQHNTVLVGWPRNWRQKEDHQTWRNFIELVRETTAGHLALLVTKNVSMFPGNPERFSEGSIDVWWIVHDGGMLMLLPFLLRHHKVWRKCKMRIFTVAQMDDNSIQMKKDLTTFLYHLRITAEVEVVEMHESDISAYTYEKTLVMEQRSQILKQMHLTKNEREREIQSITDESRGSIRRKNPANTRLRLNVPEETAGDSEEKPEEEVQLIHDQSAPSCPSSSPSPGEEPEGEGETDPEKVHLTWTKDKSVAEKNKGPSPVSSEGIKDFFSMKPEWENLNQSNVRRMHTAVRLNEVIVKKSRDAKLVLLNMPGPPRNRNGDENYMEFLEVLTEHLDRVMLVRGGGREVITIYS
HSV augment: increases HSV replication in cells; HSV replication augmentation in cells, fold increase; maximum fold increase; hit rate 0.005% among 220,000; AID 1956; in the data active = maximum fold increase above about 1.5; inconclusive = no clear call, values can overlap the other calls; tested in PC3 cells
STAT1 activator: increases IFN-gamma driven STAT1 reporter signal; NIH 3T3 STAT1-luciferase reporter, luminescence; 100% = IFN-gamma alone, no compound; hit rate 2.6% among 200,000; activation (% of control), % at 5.5 µM;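 active = activation above the screen-wide mean activation plus 3 SD, cut at about 130% in these data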;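 note: raw ratio to IFN-gamma control signal so 100% means no change and 0% no light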
STAT3 act: increases IL-6 driven STAT3 reporter signal; U3A cells, IL-6 STAT3-luciferase reporter, luminescence; 100% = signal with IL-6 EC80 alone; activation (% of control), % at 5.6 µM; AID 871; hit rate 0.91% among 190,000;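 active = activation above the screen-wide mean of compound activation plus 3 SD, cut at about 130% in these data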;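 note: 0% = background luminescence of wells with medium and substrate only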
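Detection: reporter luminescence signal / Assay system: STAT1-lacking human U3A cells, STAT3 luciferase reporter / Incubation: compound pre-incubation 1 h before IL-6, then 6 h stimulation at 37 °C / Control set: IL-6-only high control / Read-out: % activation relative to IL-6 control / Probe or stimulus: Interleukin-6, 33 ng/mL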
STAT3 inh: STAT3 signaling inhibition. U3A cells, IL-6 STAT3-luciferase reporter, luminescence; host cell line lacks STAT1. inhibition, % at 5.5 µM. hit rate 0.89% among 190,000. AID 862;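 active = inhibition above the mean inhibition across all screened compounds plus 3 SD, cut at about 44% in these data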;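 note: 0% = DMSO only wells and 100% = 100 µM nifuroxazide control wells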
KCC2 sec1: confirmation of human KCC2 transport modulators. shares compounds with KCC2 mod. HEK293-KCC2, thallium flux, FluoZin2 fluorescence; active compounds read high. normalised thallium flux (F/F0 slope) at 10 µM. hit rate 15% among 3,700. AID 1713;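 active = thallium flux slope above the same plate's solvent-only control mean plus 3 SD; inconclusive = the two replicate wells disagree; inactive = no significant difference from solvent-only control wells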
KCC2 bumet counter: thallium flux persisting under bumetanide in KCC2 cells, counter-screen secondary assay | normalized thallium flux at 10 µM | shares compounds with KCC2 mod | hit rate 49% among 3,700 | HEK293-KCC2 + bumetanide/ouabain, thallium flux FluoZin2; active compounds read high;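 active = thallium entry rate above the same plate's blocked-transporter control wells by more than 3 SD; inconclusive = the two repeat wells disagree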;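 note: raw slope of fluorescence over initial fluorescence between 10 and 20 s after thallium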
KCC2 sec2: confirmation of human KCC2 transport modulators. normalized thallium flux at 10 µM. shares compounds with KCC2 mod. HEK293-KCC2, thallium flux FluoZin2 fluorescence; actives lie on both sides; F/F0 rise rate, 10–20 s post-thallium. AID 1715. hit rate 23% among 3,700;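 active = thallium flux slope more than 3 SD above or below the plate's solvent-only control mean, mostly below; inconclusive = the two repeat wells disagreed; inactive = no significant shift from solvent-only controls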;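 note: raw slope with 0.1% DMSO as baseline and bumetanide as block control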
HEK counter1: parental HEK flux effect, counter-screen. HEK293 parental cells, thallium flux FluoZin2, ouabain; baseline-ratio fluorescence slope, 10–20 s after thallium. shares compounds with KCC2 mod. hit rate 46% among 3,700. AID 1716. thallium flux rate (normalised fluorescence) at 10 µM;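 active = thallium flux rate significantly above the same plate's solvent-only control wells, beyond their mean plus 3 SD; inconclusive = the two replicate wells gave conflicting results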
KCC2 retest ouab: modulates human KCC2 on retest with ouabain; shares compounds with KCC2 mod; HEK293-KCC2, thallium flux FluoZin2 fluorescence; bidirectional: low = inhibitor, high = activator; raw Tl+ flux slope (below DMSO = inhibition, above = activation) at 10 µM; hit rate 48% among 3,700; AID 1717;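 active = thallium flux slope beyond 3 SD from same-plate DMSO control mean in most replicates, usually higher, sometimes lower; inconclusive = repeat tests gave conflicting results; inactive = no significant difference from controls in most replicates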;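 note: slope of initial-normalized fluorescence between seconds 10 and 20 after thallium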
HEK293 Tl flux2: acts in parental HEK cells, second KCC2 counter-screen; AID 1718; HEK293 parental, thallium flux FluoZin-2 fluorescence slope; hit rate 33% among 3,700; shares compounds with KCC2 mod; thallium flux slope at 10 µM;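 active = thallium flux slope above the same plate's solvent-control mean plus 3 SD in both duplicate wells; inconclusive = duplicate wells that disagreed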;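 note: run without ouabain in cells lacking the KCC2 cotransporter; slope of fluorescence scaled to its starting value between 10 and 20 s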
Starred values were filed as active, the others as inactive; i = inactive; ? = inconclusive; / = not tested or not shown.

SMILES	STAT1 blocker	KCC2 mod	HSV augment	STAT1 activator	STAT3 act	STAT3 inh	KCC2 sec1	KCC2 bumet counter	KCC2 sec2	HEK counter1	KCC2 retest ouab	HEK293 Tl flux2
O=S(=O)(NCc1ccco1)c1ccc2c(c1)Cc1ccccc1-2	1	-4*	i	99	93	12	0.0062	0.0045	0.027	?	?	0.011
Nc1c(C(=O)O)sc2nc(-c3ccccc3)cc(-c3ccc(F)cc3)c12	/	-5.4*	i	/	/	/	0.0089	0.012*	0.028	0.0069	0.012*	0.01
O=[N+]([O-])c1cc(-n2cccc2)ccc1N1CCOCC1	-12	-0.21	i	111	87	16	/	/	/	/	/	/
CC1CN(S(=O)(=O)c2ccc(NC(=O)CCN3C(=O)c4ccccc4C3=O)cc2)CC(C)O1 (centres undefined)	4	-3.9*	/	96	99	8	0.016	0.0045	0.029	0.0074	0.017	0.011
COc1ccc(/C=C/C(=O)NC(=S)N2CCN(c3ccccn3)CC2)cc1	/	5.9*	i	/	/	/	0.0054	0.024*	0.032	0.013*	?	0.015*
CN(c1ccccc1)S(=O)(=O)c1ccc(C(=O)Nc2nnc(-c3ccc(F)cc3)o2)cc1	1	18*	i	100	103	2	0.013*	0.056*	0.034	?	0.038*	0.012
CC1(C(=O)NC(=S)N(CCC#N)c2ccccc2)CC1(Cl)Cl (centres undefined)	-6	0.12	i	105	113	-18	/	/	/	/	/	/
CCN(CCCNC(=O)COc1cc(=O)n(CC)c2ccccc12)c1ccccc1	16	4.6*	/	86	88	20	0.0058	0.0043	?	0.0063*	0.017	0.01
COc1ccc(OC)c(NC(=O)c2ccc3c(=O)n(CCc4ccccc4)c(=S)[nH]c3c2)c1	-2	0.69	i	102	93	7	/	/	/	/	/	/
O=C(c1ccc2c3n(nc2c1)-c1ccccc1CO3)N1CCCCC1	/	-2.5*	i	/	/	/	0.0069	?	0.032	0.0076	0.02	0.0098
O=C(COc1ccc(Cl)cc1)Nc1nnc(-c2ccc3c(c2)CCCC3)o1	0	6.2*	i	100	100	4	?	0.021*	0.037	?	0.032*	?
COc1ccc(Cn2nnnc2C(c2ccc(N(C)C)cc2)N2CCC(C(N)=O)CC2)cc1 (centres undefined)	1	0.3	i	99	101	3	/	/	/	/	/	/
CS(=O)(=O)N1CCN(c2nc3ccccc3s2)CC1	-20	/	i	118	99	2	/	/	/	/	/	/
CCc1ccc(C(=O)COC(=O)c2cc([N+](=O)[O-])ccc2NCCO)cc1	4	-4.3*	i	96	98	5	0.0062	0.0053	0.023*	0.0081	0.015*	0.011
CCOC(=O)Cc1csc(NC(=S)NC(=O)c2cc(OC)c(OC)c(OC)c2)n1	/	6.9*	i	/	/	/	0.016	0.016*	0.03	0.0098*	0.019	0.011
Cc1ccc(-c2csc(NC(=O)CCNC(=O)c3ccccc3Cl)n2)cc1	1	-3.8*	i	99	96	5	0.0061	0.0047	?	0.0076	?	0.01
CCC(=O)NNC(=S)NC(=O)c1ccc(C)cc1	-12	7.6*	i	109	99	6	?	0.02*	0.03	0.013*	0.024	?
O=C(NNC(=S)NC1CCCCC1)c1sc2ccccc2c1Cl	-5	1.9	i	104	95	9	/	/	/	/	/	/
CCN(c1cccc(C)c1)S(=O)(=O)c1cccc2nsnc12	7	3.9*	/	95	105	-2	0.0058	?	0.027*	0.0059*	0.015*	0.009*
COc1cc(OC)c(/C=N/NC(=O)c2ccc(Cn3nc([N+](=O)[O-])cc3C)cc2)c(OC)c1	/	-1.2	i	/	/	/	/	/	/	/	/	/
Fc1ccc(CSc2nnc(-c3cccs3)o2)cc1	-20	/	i	118	99	4	/	/	/	/	/	/
C/C(=N\NC(=S)NCc1ccccc1)c1ccc(C)o1	7	5.4*	i	92	97	8	0.0061	0.015*	0.029	0.012*	?	0.011
CC(C)(C)C(=O)Cn1c(=O)n(-c2ccc(F)cc2F)c(=O)c2sccc21	3	-0.17	i	96	100	2	/	/	/	/	/	/
CCCc1cc(C(=O)Nc2cc(Br)ccc2O)no1	-6	-0.23	i	102	103	-5	/	/	/	/	/	/
O=C(/C=C/c1ccc(Br)cc1)NC(=S)N1CCOCC1	-20	8.7*	i	116	109	-7	0.008	0.024*	0.037	0.017*	0.031*	0.019*
SMILES	STAT1 blocker	KCC2 mod	HSV augment	STAT1 activator	STAT3 act	STAT3 inh	KCC2 sec1	KCC2 bumet counter	KCC2 sec2	HEK counter1	KCC2 retest ouab	HEK293 Tl flux2
O=C(CSc1ccc(-c2ccccc2)nn1)N1CCCc2ccccc21	-12	-4.7*	i	110	98	5	0.0075	0.0053	0.021*	0.0071	?	0.011
CCOC(=O)c1c(-c2cccs2)csc1NC(=O)CCCC(=O)O	7	/	i	94	93	16	0.016	0.006*	0.027	?	0.015	0.0089
Cn1c(-c2ccc3c(c2)OCO3)cnc1NC(=O)CCC(=O)NCCc1ccccc1	-16	-3.7*	i	114	105	-1	0.0077	0.0066	0.03	0.0078	0.019	?
O=C(Nc1cccc(NC(=O)c2cccs2)c1)c1ccco1	0	-0.65	i	100	96	8	/	/	/	/	/	/
Cc1cc(NC(=O)CSc2ccc(-c3ccccc3)nn2)no1	2	-7.4*	i	98	95	10	0.0058	0.0051	0.024*	?	0.013*	0.009
O=C(NC(NC(=S)N1CCOCC1)C(Cl)(Cl)Cl)c1cccc2ccccc12 (centres undefined)	6	-2.2	i	94	102	-2	/	/	/	/	/	/
Cc1ccc(S(=O)(=O)c2cnc3cc(C)nn3c2N)cc1	7	0.63	i	93	95	12	/	/	/	/	/	/
